From ChEMBL document CHEMBL3758168, “Hybrid triazoles: Design and synthesis as potential dual inhibitor of growth and efflux inhibition in tuberculosis” (Eur J Med Chem, 2016)
In brackets after ≈: the same amount, converted by molar mass.

How the values were obtained:
[1] = system: Mycolicibacterium smegmatis; experiment: Anti-tubercular activity against Mycobacterium smegmatis MC2 155 ATCC 700084 after 3 days by microdilution method; type: functional; settings: MC2 155 ATCC 700084, 72 h
How it was run: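 M. smegmatis mc2155 grown in MB7H9 + 10% OADC at 37 °C with shaking to OD600 0.8. Inoculum set to 0.5 McFarland, diluted 1:100, and mixed 1:1 with two-fold serial dilutions in MB7H9. Plates incubated 3 days at 37 °C with growth and sterility controls. MIC taken as the lowest concentration with no visible growth.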

[2] = Cytotoxicity against human MDM assessed as cell viability after 3 days by Alamar blue dye-based fluorocytometric analysis relative to control; settings: 72 h
[3] = system: Mycobacterium tuberculosis; experiment: Antibacterial activity against Mycobacterium tuberculosis H37Rv ATCC 27294T assessed as isoniazid MIC at 0.25 ug/ml after 7 days by microdilution checkerboard assay; type: functional; settings: 168 h
How it was run: (§1)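 Two-dimensional checkerboard in H37Rv at 10^5 CFU/ml in MB7H9/OADC. Partner drug (amikacin, EtBr, isoniazid, ofloxacin or rifampin) two-fold serially diluted across columns 3-11. Test compound two-fold serially diluted down rows 2-6. Plates incubated 7 days at 37 °C, then MTT added overnight. […] Run in triplicate.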

[4] = system: Mycobacterium tuberculosis; experiment: Antibacterial activity against Mycobacterium tuberculosis H37Rv ATCC 27294T assessed as isoniazid MIC at 0.12 ug/ml after 7 days by microdilution checkerboard assay; type: functional; settings: 168 h; how it was run: as §1
[5] = system: Mycobacterium tuberculosis; experiment: Antibacterial activity against Mycobacterium tuberculosis H37Rv ATCC 27294T assessed as ethidium bromide MIC at 0.12 ug/ml after 7 days by microdilution checkerboard assay; type: functional; settings: 168 h; how it was run: as §1
[6] = system: Mycobacterium tuberculosis; experiment: Antibacterial activity against Mycobacterium tuberculosis H37Rv ATCC 27294T assessed as ethidium bromide MIC at 0.25 ug/ml after 7 days by microdilution checkerboard assay; type: functional; settings: 168 h; how it was run: as §1
[7] = system: Mycobacterium tuberculosis; experiment: Antibacterial activity against Mycobacterium tuberculosis H37Rv ATCC 27294T assessed as ethidium bromide MIC at 0.5 ug/ml after 7 days by microdilution checkerboard assay; type: functional; settings: 168 h; how it was run: as §1
[8] = system: Mycobacterium tuberculosis; experiment: Antibacterial activity against Mycobacterium tuberculosis H37Rv ATCC 27294T assessed as ethidium bromide MIC at 1 ug/ml after 7 days by microdilution checkerboard assay; type: functional; settings: 168 h; how it was run: as §1
[9] = system: Mycobacterium tuberculosis; experiment: Antibacterial activity against Mycobacterium tuberculosis H37Rv ATCC 27294T assessed as ethidium bromide MIC at 2 ug/ml after 7 days by microdilution checkerboard assay; type: functional; settings: 168 h; how it was run: as §1
[10] = system: Mycobacterium tuberculosis; experiment: Antibacterial activity against Mycobacterium tuberculosis H37Rv ATCC 27294T assessed as ethidium bromide MIC at 4 ug/ml after 7 days by microdilution checkerboard assay; type: functional; settings: 168 h; how it was run: as §1
[11] = system: Mycobacterium tuberculosis; experiment: Antibacterial activity against Mycobacterium tuberculosis H37Rv ATCC 27294T assessed as ethidium bromide MIC at 8 ug/ml after 7 days by microdilution checkerboard assay; type: functional; settings: 168 h; how it was run: as §1
[12] = system: Mycobacterium tuberculosis; experiment: Antibacterial activity against Mycobacterium tuberculosis H37Rv ATCC 27294T assessed as ofloxacin MIC at 0.12 ug/ml after 7 days by microdilution checkerboard assay; type: functional; settings: 168 h; how it was run: as §1
[13] = system: Mycobacterium tuberculosis; experiment: Antibacterial activity against Mycobacterium tuberculosis H37Rv ATCC 27294T assessed as ofloxacin MIC at 0.25 ug/ml after 7 days by microdilution checkerboard assay; type: functional; settings: 168 h; how it was run: as §1
[14] = system: Mycobacterium tuberculosis; experiment: Antibacterial activity against Mycobacterium tuberculosis H37Rv ATCC 27294T assessed as ofloxacin MIC at 0.5 ug/ml after 7 days by microdilution checkerboard assay; type: functional; settings: 168 h; how it was run: as §1
[15] = system: Mycobacterium tuberculosis; experiment: Antibacterial activity against Mycobacterium tuberculosis H37Rv ATCC 27294T assessed as ofloxacin MIC at 1 ug/ml after 7 days by microdilution checkerboard assay; type: functional; settings: 168 h; how it was run: as §1
[16] = system: Mycobacterium tuberculosis; experiment: Antibacterial activity against Mycobacterium tuberculosis H37Rv ATCC 27294T assessed as ofloxacin MIC at 2 ug/ml after 7 days by microdilution checkerboard assay; type: functional; settings: 168 h; how it was run: as §1
[17] = system: Mycobacterium tuberculosis; experiment: Antibacterial activity against Mycobacterium tuberculosis H37Rv ATCC 27294T assessed as ofloxacin MIC at 4 ug/ml after 7 days by microdilution checkerboard assay; type: functional; settings: 168 h; how it was run: as §1
[18] = system: Mycobacterium tuberculosis; experiment: Antibacterial activity against Mycobacterium tuberculosis H37Rv ATCC 27294T assessed as ofloxacin MIC at 8 ug/ml after 7 days by microdilution checkerboard assay; type: functional; settings: 168 h; how it was run: as §1
[19] = system: Mycobacterium tuberculosis; experiment: Antibacterial activity against Mycobacterium tuberculosis H37Rv ATCC 27294T assessed as amikacin MIC at 0.12 ug/ml after 7 days by microdilution checkerboard assay; type: functional; settings: 168 h; how it was run: as §1
[20] = system: Mycobacterium tuberculosis; experiment: Antibacterial activity against Mycobacterium tuberculosis H37Rv ATCC 27294T assessed as amikacin MIC at 0.25 ug/ml after 7 days by microdilution checkerboard assay; type: functional; settings: 168 h; how it was run: as §1
[21] = system: Mycobacterium tuberculosis; experiment: Antibacterial activity against Mycobacterium tuberculosis H37Rv ATCC 27294T assessed as amikacin MIC at 0.5 ug/ml after 7 days by microdilution checkerboard assay; type: functional; settings: 168 h; how it was run: as §1
[22] = system: Mycobacterium tuberculosis; experiment: Antibacterial activity against Mycobacterium tuberculosis H37Rv ATCC 27294T assessed as amikacin MIC at 1 ug/ml after 7 days by microdilution checkerboard assay; type: functional; settings: 168 h; how it was run: as §1
[23] = system: Mycobacterium tuberculosis; experiment: Antibacterial activity against Mycobacterium tuberculosis H37Rv ATCC 27294T assessed as amikacin MIC at 2 ug/ml after 7 days by microdilution checkerboard assay; type: functional; settings: 168 h; how it was run: as §1
[24] = system: Mycobacterium tuberculosis; experiment: Antibacterial activity against Mycobacterium tuberculosis H37Rv ATCC 27294T assessed as amikacin MIC at 4 ug/ml after 7 days by microdilution checkerboard assay; type: functional; settings: 168 h; how it was run: as §1
[25] = system: Mycobacterium tuberculosis; experiment: Anti-tubercular activity against Mycobacterium tuberculosis H37Rv ATCC 27294T after 7 days by mircodilution method; type: functional; settings: 168 h
How it was run: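 H37Rv grown static in MB7H9 + 10% OADC at 37 °C to OD600 0.8, then diluted to about 10^5 cells/ml. Mixed 1:1 with two-fold serial dilutions in MB7H9/OADC and incubated 7 days at 37 °C. MTT added to final 2.5% and plates incubated overnight. MIC is the lowest concentration with no colour change. Run in triplicate.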

[26] = system: Mycobacterium tuberculosis; experiment: Antibacterial activity against Mycobacterium tuberculosis H37Rv ATCC 27294T assessed as isoniazid MIC at 8 ug/ml after 7 days by microdilution checkerboard assay; type: functional; settings: 168 h; how it was run: as §1
[27] = system: Mycobacterium tuberculosis; experiment: Antibacterial activity against Mycobacterium tuberculosis H37Rv ATCC 27294T assessed as isoniazid MIC at 4 ug/ml after 7 days by microdilution checkerboard; type: functional; settings: 168 h; how it was run: as §1
[28] = system: Mycobacterium tuberculosis; experiment: Antibacterial activity against Mycobacterium tuberculosis H37Rv ATCC 27294T assessed as isoniazid MIC at 2 ug/ml after 7 days by microdilution checkerboard assay; type: functional; settings: 168 h; how it was run: as §1
[29] = system: Mycobacterium tuberculosis; experiment: Antibacterial activity against Mycobacterium tuberculosis H37Rv ATCC 27294T assessed as isoniazid MIC at 1 ug/ml after 7 days by microdilution checkerboard assay; type: functional; settings: 168 h; how it was run: as §1
[30] = system: Mycobacterium tuberculosis; experiment: Antibacterial activity against Mycobacterium tuberculosis H37Rv ATCC 27294T assessed as isoniazid MIC at 0.5 ug/ml after 7 days by microdilution checkerboard assay; type: functional; settings: 168 h; how it was run: as §1
[31] = system: Mycobacterium tuberculosis; experiment: Antibacterial activity against Mycobacterium tuberculosis H37Rv ATCC 27294T assessed as amikacin MIC at 8 ug/ml after 7 days by microdilution checkerboard assay; type: functional; settings: 168 h; how it was run: as §1
[32] = system: Mycobacterium tuberculosis; experiment: Antibacterial activity against Mycobacterium tuberculosis H37Rv ATCC 27294T assessed as rifampin MIC at 0.12 ug/ml after 7 days by microdilution checkerboard assay; type: functional; settings: 168 h; how it was run: as §1
[33] = system: Mycobacterium tuberculosis; experiment: Antibacterial activity against Mycobacterium tuberculosis H37Rv ATCC 27294T assessed as rifampin MIC at 0.25 ug/ml after 7 days by microdilution checkerboard assay; type: functional; settings: 168 h; how it was run: as §1
[34] = system: Mycobacterium tuberculosis; experiment: Antibacterial activity against Mycobacterium tuberculosis H37Rv ATCC 27294T assessed as rifampin MIC at 0.5 ug/ml after 7 days by microdilution checkerboard assay; type: functional; settings: 168 h
How it was run: (§2)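 M. tuberculosis H37Rv grown in MB7H9 + 10% OADC at 37 °C to OD600 0.8; plates inoculated at 10^5 CFU/ml. Rifampicin two-fold serially diluted across columns, test compound two-fold diluted down rows (two-dimensional checkerboard). Sealed, 37 °C for seven days, then MTT added and incubated overnight. MIC read as no colour change. Triplicate.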

[35] = system: Mycobacterium tuberculosis; experiment: Antibacterial activity against Mycobacterium tuberculosis H37Rv ATCC 27294T assessed as rifampin MIC at 1 ug/ml after 7 days by microdilution checkerboard assay; type: functional; settings: 168 h; how it was run: as §2
[36] = system: Mycobacterium tuberculosis; experiment: Antibacterial activity against Mycobacterium tuberculosis H37Rv ATCC 27294T assessed as rifampin MIC at 2 ug/ml after 7 days by microdilution checkerboard assay; type: functional; settings: 168 h; how it was run: as §2
[37] = system: Mycobacterium tuberculosis; experiment: Antibacterial activity against Mycobacterium tuberculosis H37Rv ATCC 27294T assessed as rifampin MIC at 4 ug/ml after 7 days by microdilution checkerboard assay; type: functional; settings: 168 h; how it was run: as §2
[38] = system: Mycobacterium tuberculosis; experiment: Antibacterial activity against Mycobacterium tuberculosis H37Rv ATCC 27294T assessed as rifampin MIC at 8 ug/ml after 7 days by microdilution checkerboard assay; type: functional; settings: 168 h; how it was run: as §2

CCCSc1nnc(COc2ccccc2C2=NOC(c3ccc(Cl)cc3Cl)C2)n1NC(C)=O (stereo not drawn)
MIC [1]: 1 µg/mL (≈ 1.92 µM)
IC50 [2]: 128 µg/mL (≈ 245 µM)
MIC [3]: 0.1 µg/mL
MIC [4]: 0.1 µg/mL
MIC [5]: 12.5 µg/mL
MIC [6]: 12.5 µg/mL
MIC [7]: 12.5 µg/mL
MIC [8]: 6.25 µg/mL
MIC [9]: 0.781 µg/mL
MIC [10]: 0.195 µg/mL
MIC [11]: 0.195 µg/mL
MIC [12]: 1 µg/mL
MIC [13]: 1 µg/mL
MIC [14]: 1 µg/mL
MIC [15]: 0.25 µg/mL
MIC [16]: 0.0312 µg/mL
MIC [17]: 0.0156 µg/mL
MIC [18]: 0.0156 µg/mL
MIC [19]: 1 µg/mL
MIC [20]: 1 µg/mL
MIC [21]: 1 µg/mL
MIC [22]: 1 µg/mL
MIC [23]: 0.25 µg/mL
MIC [24]: 0.25 µg/mL
MIC [25]: 4 µg/mL (≈ 7.69 µM)
MIC [26]: 0.00078 µg/mL
MIC [27]: 0.00312 µg/mL
MIC [28]: 0.0125 µg/mL
MIC [29]: 0.05 µg/mL
MIC [30]: 0.1 µg/mL
MIC [31]: 0.0312 µg/mL
MIC [32]: 0.0625 µg/mL
MIC [33]: 0.0312 µg/mL
MIC [34]: 0.0312 µg/mL
MIC [35]: 0.0156 µg/mL
MIC [36]: 0.0156 µg/mL
MIC [37]: 0.0156 µg/mL
MIC [38]: 0.0156 µg/mL
